Measurements reported in ChEMBL document CHEMBL2086304, “Synthesis and in vitro antimycobacterial and isocitrate lyase inhibition properties of novel 2-methoxy-2'-hydroxybenzanilides, their thioxo analogues and benzoxazoles” (Eur J Med Chem, 2012).
Converted amounts (≈) assume the structure as drawn.

System: Mycobacterium tuberculosis
Assay: Antimycobacterial activity against Mycobacterium tuberculosis 331/88 after 14 days by micromethod
Format: functional
Conditions: 331/88, 336 h
Outline: (§1)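 Inocula: M. tuberculosis My 331/88 at 10^-3 dilution, M. avium My 330/88 at 10^-5, M. kansasii My 235/80 and clinical isolate 6509/96 at 10^-4. Compounds added in DMSO at 1000 down to 0.5 (twofold series). Read at 14 and 21 days, plus 7 days for M. kansasii. MIC taken as lowest concentration inhibiting growth.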
For `COc1cc(Cl)ccc1C(=O)Nc1cc(C(F)(F)F)ccc1O`, the MIC was 250 µM (≈ 86.4 µg/mL). For `COc1cc(Cl)ccc1-c1nc2cc(Br)ccc2o1`, the MIC was 250 µM (≈ 84.6 µg/mL). With `COc1ccc(Cl)cc1C(=S)Nc1ccc(C(F)(F)F)cc1O` the MIC was 62.5 µM (≈ 22.6 µg/mL). In the case of `NNC(=O)c1ccncc1` [ISONIAZID], the MIC is reported as 0.5 µM (≈ 0.0686 µg/mL). For `COc1cc(Cl)ccc1C(=O)Nc1ccc(Cl)cc1OC(=O)c1ccc(Cl)cc1OC`, the MIC was 4 µM (≈ 1.92 µg/mL).

System: Mycobacterium tuberculosis
Assay: Antimycobacterial activity against Mycobacterium tuberculosis 331/88 after 21 days by micromethod
Format: functional
Conditions: 331/88, 504 h
Outline: as §1
For `COc1cc(Cl)ccc1C(=O)Nc1cc(C(F)(F)F)ccc1O`, the MIC was 250 µM (≈ 86.4 µg/mL). Work on `COc1cc(Cl)ccc1-c1nc2cc(Br)ccc2o1` yielded an MIC of 250 µM (≈ 84.6 µg/mL). Work on `COc1ccc(Cl)cc1C(=S)Nc1ccc(C(F)(F)F)cc1O` yielded an MIC of 62.5 µM (≈ 22.6 µg/mL). For `NNC(=O)c1ccncc1` [ISONIAZID], the MIC was 0.5 µM (≈ 0.0686 µg/mL). `COc1cc(Cl)ccc1C(=O)Nc1ccc(Cl)cc1OC(=O)c1ccc(Cl)cc1OC` showed an MIC of 8 µM (≈ 3.85 µg/mL).

System: Mycobacterium avium
Assay: Antimycobacterial activity against isoniazid resistance Mycobacterium avium 330/88 after 14 days by micromethod
Format: functional
Conditions: 330/88, 336 h
Outline: as §1
`COc1cc(Cl)ccc1C(=O)Nc1cc(C(F)(F)F)ccc1O` showed an MIC of 250 µM (≈ 86.4 µg/mL). With `COc1cc(Cl)ccc1-c1nc2cc(Br)ccc2o1` the MIC was 250 µM (≈ 84.6 µg/mL). For `COc1ccc(Cl)cc1C(=S)Nc1ccc(C(F)(F)F)cc1O`, the MIC was 32 µM (≈ 11.6 µg/mL). In the case of `NNC(=O)c1ccncc1` [ISONIAZID], the MIC is reported as > 250 µM. Work on `COc1cc(Cl)ccc1C(=O)Nc1ccc(Cl)cc1OC(=O)c1ccc(Cl)cc1OC` yielded an MIC of 62.5 µM (≈ 30 µg/mL).

System: Mycobacterium avium
Assay: Antimycobacterial activity against isoniazid resistance Mycobacterium avium 330/88 after 21 days by micromethod
Format: functional
Conditions: 330/88, 504 h
Outline: as §1
`COc1cc(Cl)ccc1C(=O)Nc1cc(C(F)(F)F)ccc1O` showed an MIC of 250 µM (≈ 86.4 µg/mL). `COc1cc(Cl)ccc1-c1nc2cc(Br)ccc2o1` showed an MIC of 250 µM (≈ 84.6 µg/mL). `COc1ccc(Cl)cc1C(=S)Nc1ccc(C(F)(F)F)cc1O` showed an MIC of 62.5 µM (≈ 22.6 µg/mL). In the case of `NNC(=O)c1ccncc1` [ISONIAZID], the MIC is reported as > 250 µM. For `COc1cc(Cl)ccc1C(=O)Nc1ccc(Cl)cc1OC(=O)c1ccc(Cl)cc1OC`, the MIC was 62.5 µM (≈ 30 µg/mL).

System: Mycobacterium kansasii
Assay: Antimycobacterial activity against Mycobacterium kansasii 6509/96 clinical isolate after 7 days by micromethod
Format: functional
Conditions: 6509/96, 168 h
Outline: as §1
`COc1cc(Cl)ccc1C(=O)Nc1cc(C(F)(F)F)ccc1O` showed an MIC of 250 µM (≈ 86.4 µg/mL). In the case of `COc1cc(Cl)ccc1-c1nc2cc(Br)ccc2o1`, the MIC is reported as 250 µM (≈ 84.6 µg/mL). Compound `COc1ccc(Cl)cc1C(=S)Nc1ccc(C(F)(F)F)cc1O` has an MIC of 32 µM (≈ 11.6 µg/mL). `NNC(=O)c1ccncc1` [ISONIAZID] gave an MIC of 4 µM (≈ 0.549 µg/mL). `COc1cc(Cl)ccc1C(=O)Nc1ccc(Cl)cc1OC(=O)c1ccc(Cl)cc1OC` showed an MIC of 8 µM (≈ 3.85 µg/mL).

System: Mycobacterium kansasii
Assay: Antimycobacterial activity against isoniazid resistance Mycobacterium kansasii 225/80 after 7 days by micromethod
Format: functional
Conditions: 225/80, 168 h
`COc1cc(Cl)ccc1C(=O)Nc1cc(C(F)(F)F)ccc1O` gave an MIC of 250 µM (≈ 86.4 µg/mL). With `COc1cc(Cl)ccc1-c1nc2cc(Br)ccc2o1` the MIC was 250 µM (≈ 84.6 µg/mL). In the case of `NNC(=O)c1ccncc1` [ISONIAZID], the MIC is reported as > 250 µM. Compound `COc1cc(Cl)ccc1C(=O)Nc1ccc(Cl)cc1OC(=O)c1ccc(Cl)cc1OC` has an MIC of 16 µM (≈ 7.69 µg/mL).

System: Mycobacterium kansasii
Assay: Antimycobacterial activity against isoniazid resistance Mycobacterium kansasii 225/80 after 14 days by micromethod
Format: functional
Conditions: 225/80, 336 h
`COc1cc(Cl)ccc1C(=O)Nc1cc(C(F)(F)F)ccc1O` showed an MIC of 250 µM (≈ 86.4 µg/mL). Compound `COc1cc(Cl)ccc1-c1nc2cc(Br)ccc2o1` has an MIC of 250 µM (≈ 84.6 µg/mL). `COc1ccc(Cl)cc1C(=S)Nc1ccc(C(F)(F)F)cc1O` gave an MIC of 62.5 µM (≈ 22.6 µg/mL). For `NNC(=O)c1ccncc1` [ISONIAZID], the MIC was > 250 µM. Work on `COc1cc(Cl)ccc1C(=O)Nc1ccc(Cl)cc1OC(=O)c1ccc(Cl)cc1OC` yielded an MIC of 32 µM (≈ 15.4 µg/mL).

System: Mycobacterium kansasii
Assay: Antimycobacterial activity against isoniazid resistance Mycobacterium kansasii 225/80 after 21 days by micromethod
Format: functional
Conditions: 225/80, 504 h
With `COc1cc(Cl)ccc1C(=O)Nc1cc(C(F)(F)F)ccc1O` the MIC was 250 µM (≈ 86.4 µg/mL). `COc1cc(Cl)ccc1-c1nc2cc(Br)ccc2o1` showed an MIC of 250 µM (≈ 84.6 µg/mL). In the case of `COc1ccc(Cl)cc1C(=S)Nc1ccc(C(F)(F)F)cc1O`, the MIC is reported as 62.5 µM (≈ 22.6 µg/mL). For `NNC(=O)c1ccncc1` [ISONIAZID], the MIC was > 250 µM. Work on `COc1cc(Cl)ccc1C(=O)Nc1ccc(Cl)cc1OC(=O)c1ccc(Cl)cc1OC` yielded an MIC of 125 µM (≈ 60.1 µg/mL).

System: Mycobacterium kansasii
Assay: Antimycobacterial activity against Mycobacterium kansasii 6509/96 clinical isolate after 14 days by micromethod
Format: functional
Conditions: 6509/96, 336 h
Outline: as §1
In the case of `COc1cc(Cl)ccc1C(=O)Nc1cc(C(F)(F)F)ccc1O`, the MIC is reported as 250 µM (≈ 86.4 µg/mL). Work on `COc1cc(Cl)ccc1-c1nc2cc(Br)ccc2o1` yielded an MIC of 250 µM (≈ 84.6 µg/mL). With `COc1ccc(Cl)cc1C(=S)Nc1ccc(C(F)(F)F)cc1O` the MIC was 62.5 µM (≈ 22.6 µg/mL). With `NNC(=O)c1ccncc1` [ISONIAZID] the MIC was 4 µM (≈ 0.549 µg/mL). With `COc1cc(Cl)ccc1C(=O)Nc1ccc(Cl)cc1OC(=O)c1ccc(Cl)cc1OC` the MIC was 16 µM (≈ 7.69 µg/mL).

System: Mycobacterium kansasii
Assay: Antimycobacterial activity against Mycobacterium kansasii 6509/96 clinical isolate after 21 days by micromethod
Format: functional
Conditions: 6509/96, 504 h
Outline: as §1
For `COc1cc(Cl)ccc1C(=O)Nc1cc(C(F)(F)F)ccc1O`, the MIC was 250 µM (≈ 86.4 µg/mL). Work on `COc1cc(Cl)ccc1-c1nc2cc(Br)ccc2o1` yielded an MIC of 250 µM (≈ 84.6 µg/mL). Compound `COc1ccc(Cl)cc1C(=S)Nc1ccc(C(F)(F)F)cc1O` has an MIC of 62.5 µM (≈ 22.6 µg/mL). Compound `NNC(=O)c1ccncc1` [ISONIAZID] has an MIC of 4 µM (≈ 0.549 µg/mL). With `COc1cc(Cl)ccc1C(=O)Nc1ccc(Cl)cc1OC(=O)c1ccc(Cl)cc1OC` the MIC was 62.5 µM (≈ 30 µg/mL).

Biological target: T1, Isocitrate lyase (Mycobacterium tuberculosis) (UniProt P9WKK7)
T1 sequence (whole entry): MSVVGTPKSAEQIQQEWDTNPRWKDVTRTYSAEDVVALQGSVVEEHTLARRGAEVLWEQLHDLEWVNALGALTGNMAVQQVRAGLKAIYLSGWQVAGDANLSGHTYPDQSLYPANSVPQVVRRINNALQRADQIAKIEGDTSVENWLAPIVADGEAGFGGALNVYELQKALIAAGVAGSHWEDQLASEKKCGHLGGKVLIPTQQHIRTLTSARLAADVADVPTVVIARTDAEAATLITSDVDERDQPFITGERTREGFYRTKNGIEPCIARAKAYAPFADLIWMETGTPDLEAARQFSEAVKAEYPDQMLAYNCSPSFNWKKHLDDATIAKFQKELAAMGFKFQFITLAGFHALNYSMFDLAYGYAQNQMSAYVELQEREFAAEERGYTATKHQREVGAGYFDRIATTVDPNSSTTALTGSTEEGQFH
Assay: Inhibition of Mycobacterium tuberculosis H37Rv isocitrate lyase expressed in Escherichia coli HB101 at 10 umol/L
Conditions: not given
Outline: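 Isocitrate lyase assayed per Dixon–Kornberg in 96-well format. Buffer: 50 mmol/L KH2PO4, 4 mmol/L MgCl2, 4 mmol/L phenylhydrazine, 12 mmol/L cysteine, pH 7.0. Glyoxylate phenylhydrazone read at 324 nm. Compounds added in DMSO, with DMSO-alone inhibition subtracted.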
`COc1cc(Cl)ccc1C(=O)Nc1cc(C(F)(F)F)ccc1O` gave an inhibition of 0%. Compound `COc1cc(Cl)ccc1-c1nc2cc(Br)ccc2o1` has an inhibition of 0%. In the case of `COc1ccc(Cl)cc1C(=S)Nc1ccc(C(F)(F)F)cc1O`, the inhibition is reported as 21%. `COc1cc(Cl)ccc1C(=O)Nc1ccc(Cl)cc1OC(=O)c1ccc(Cl)cc1OC` gave an inhibition of 0%.

System: HepG2
Assay: Cytotoxicity against human HepG2 cells after 24 hrs by CellTiter-96 cell viability assay
Format: functional, cell-based
Conditions: HepG2, 24 h
Outline: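 Hep G2 human hepatic cells (passage 12), 10,000 per well, grown 24 h at 37 °C, 5% CO2 in MEM with 1% glutamine, 10% FBS and 1% nonessential amino acids. Compounds in DMSO at eight increasing concentrations, quadruplicate, 24 h at 37 °C. Kit reagent added, 1.5 h at 37 °C, absorbance 490 nm. IC50 is the concentration reducing viability to 50% of control.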
In the case of `COc1cc(Cl)ccc1C(=O)Nc1cc(C(F)(F)F)ccc1O`, the IC50 is reported as 25.4 µM. In the case of `COc1ccc(Cl)cc1C(=S)Nc1ccc(C(F)(F)F)cc1O`, the IC50 is reported as 3.69 µM.

System: not listed separately
Assay: Selectivity index, ratio of IC50 for human HepG2 cells to MIC for Mycobacterium tuberculosis 331/88 after 14 days
Format: functional
Conditions: not given
Outline: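 Cytotoxicity in Hep G2 cells (passage 12), 10,000 cells/well, in MEM with 10% FBS, 1% glutamine and 1% nonessential amino acids. Cells preincubated 24 h, 37 °C, 5% CO2. Compounds in DMSO at eight concentrations in quadruplicate, 24 h. MTS-type reagent added for 1.5 h, A490 read, IC50 taken at 50% viability. SI = this IC50 over the 14-day M. tuberculosis MIC.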
For `COc1cc(Cl)ccc1C(=O)Nc1cc(C(F)(F)F)ccc1O`, the “Selectivity Index” value was 0.1. For `COc1ccc(Cl)cc1C(=S)Nc1ccc(C(F)(F)F)cc1O`, the “Selectivity Index” value was 0.06.
